According to the EternaBench riboswitch data:

System: MS2 coat protein
Assay: apparent Kd, MS2 coat protein; higher = weaker binding; RNA-MaP array; FMN 200 µM where present
In short: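 Stalled E. coli RNA polymerase transcribed the designs on Illumina sequencing-chip clusters. SNAP-549-labelled MS2 coat protein was titrated from 0.7 or 1.5 nM, doubling to 3 µM, without and then with constant ligand, in 100 mM Tris-HCl pH 7.5, 80 mM KCl, 4 mM MgCl2, BSA, DTT, yeast tRNA and Tween-20. Per-cluster binding curves were fitted to green signal normalised to red-channel RNA signal and control-cluster median Fmax. The apparent Kd is the median of the filtered fits.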

[1] = designed as: OFF switch for flavin mononucleotide, no ligand
[2] = ligand present: flavin mononucleotide, designed as: OFF switch for flavin mononucleotide
[3] = designed as: ON switch for flavin mononucleotide, no ligand
[4] = ligand present: flavin mononucleotide, designed as: ON switch for flavin mononucleotide

| Sequence | apparent Kd [1] | apparent Kd [2] | apparent Kd [3] | apparent Kd [4] |
| --- | --- | --- | --- | --- |
| UAGAUGGGAGGAUAUGCGUAGAUGCGGAUUCGUGUGGUGCUACAUGAGGAUCACCCAUGUAGAAGGCCCGUCUU | 14.4 nM | 22 nM | – | – |
| UAGAUGUGAGGAUAUGGUAAAGAUAGAAUGAUGAAAGAACUCCAGAAGGCACAUGAGGAUCACCCAUGUAGAUG | 26.9 nM | 55 nM | – | – |
| UAGAUUUAUGUAGGAUAUACAUUUUUUAUGUAUGUAGAAGGACAUGAGGAUCACCCAUGUAAAUAAAUAUUAAAUAUCAUAAUU | 30.4 nM | 23.8 nM | – | – |
| UAGCCCGGCCAGAAGGGAGCUAUACAUGAGGAUCACCCAUGUCACUGACUCAGGAUAUGGCGCGCUUGGUAUAAGUAUUCAUGG | – | – | 8.36 nM | 5.46 nM |
| UAGGGAGGAGGGAGGGAGACAUGAGGAUCACCCAUGUAAAGUCAGGAUAUUCUCAUAUUAUAUUAGGAGAAGGGAUACAUAUCU | 47.5 nM | 13.8 nM | – | – |
| UAGGGCGAGUUAUGUACAAGAUACAUGAGGAUCACCCAUGUGUAGGAUAUGACCCUUAUCGCUGGUCAGAAGGGCACGAGAAUC | 74.1 nM | 94.2 nM | – | – |
| UAGGUACAUGAGGAUCACCCAUGUGAGGAUAUAGAUGAAGAUUGCGAGAGGGAGAGGACUAGAAGGCACAGUGG | 33.3 nM | 36.8 nM | – | – |
| UAGGUACAUGAGGAUCACCCAUGUGGGUCGGUCACAGGAUAUCGCCGUGGGCCCAGGCGGCGAGAAGGGUGCCGGU | – | – | 277 nM | 34.8 nM |
| UAGGUCGACGUAGGAUAUGUAGGAUAUUCCUACAUGAGGAUCACCCAUGUUGAAAUGGAAGAAGGACAGAAGGACGUUGACCUU | – | – | 56.7 nM | 13.6 nM |
| UAGUAGAUCCGAGGAUAUACAAUCCGGAAACGGUACAUGAGGAUCACCCAUGUAGAAGGCGGAUCUACAGGUACUAAAGUACCU | 5.12 nM | 7.93 nM | – | – |
| UAUACUUACGAAGGAUAUGGUUACAUGAGGAUCACCCAUGUAUGUAUAUUGAUCUUGUAUUUUAACCAGAAGGUCGUGAGUAUA | 143 nM | 114 nM | – | – |
| UAUACUUACGAAGGAUAUGGUUACAUGAGGAUCACCCAUGUAUGUAUGUUGAUCGUGUAUCUUAACCAGAAGGUCGUCACUAUA | 44.9 nM | 56.5 nM | – | – |
| UAUAUAAUUAAGAGCUGGAACUCAACAUGAGGAUCACCCAUGUAGGAUAUCAGCACGAUAAGUGCUGAGAAGGACAUCCAGCUC | 16.6 nM | 17.8 nM | – | – |
| UAUAUAUAGGCAGGAUAUACAUGUAUAUAUAAUUUUUUAUAUAUUAUUACAUGAGGAUCACCCAUGUAGAAGGGCCAUAUUAUA | 34.8 nM | 51 nM | – | – |
| UAUAUAUAGUAAGGAUAUGUAACUAUUUUAUAAACAGAAGGUACUGACAUGAGGAUCACCCAUGUUUUAGUGUGGGCAUGUAGA | 86.7 nM | 136 nM | – | – |
| UAUAUAUAGUAAGGAUAUGUAAUUAUUUCAUAAACAGAAGGUACUGACAUGAGGAUCACCCAUGUUUUAGUGUGGGCAUGUAGA | 79.8 nM | 108 nM | – | – |
| UAUAUAUAGUAAGGAUAUGUAAUUAUUUUGUAAACAGAAGGUACUGACAUGAGGAUCACCCAUGUUUUAGUGUGGGCAUGUAGA | 117 nM | 182 nM | – | – |
| UAUAUAUAGUAAGGAUAUGUAUAUUUUUUAUAAACAGAAGGUACUGACAUGAGGAUCACCCAUGUUUUAGUGUGGGCAUGUAGA | 79.3 nM | 122 nM | – | – |
| UAUAUAUAGUAAGGAUAUGUAUUAAAUUUAUAAACAGAAGGUACUGACAUGAGGAUCACCCAUGUUUUAGUGUGGGCAUGUAGA | 99.6 nM | 148 nM | – | – |
| UAUAUAUAGUAAGGAUAUGUAUUAAUCUUAUAAACAGAAGGUACUGACAUGAGGAUCACCCAUGUUUUAGUGUGGGCAUGUAGA | 78.1 nM | 103 nM | – | – |
| UAUAUAUAGUAAGGAUAUGUAUUAAUGUUAUAAACAGAAGGUACUGACAUGAGGAUCACCCAUGUUUUAGUGUGGGCAUGUAGA | 92.1 nM | 131 nM | – | – |
| UAUAUAUAGUAAGGAUAUGUAUUAGUUUUAUAAACAGAAGGUACUGACAUGAGGAUCACCCAUGUUUUAGUGUGGGCAUGUAGA | 90 nM | 144 nM | – | – |
| UAUAUAUAGUAAGGAUAUGUAUUUAUUUUAGAAACAGAAGGUACUGACAUGAGGAUCACCCAUGUUUUAGUGUGGGCAUGUAGA | 96.3 nM | 152 nM | – | – |
| UAUAUAUAGUAAGGAUAUGUAUUUAUUUUAUUAACAGAAGGUACUGACAUGAGGAUCACCCAUGUUUUAGUGUGGGCAUGUAGA | 103 nM | 146 nM | – | – |
| UAUAUGUCAGGAUAUCGAUUGGAAUGGAAUUUAGUUUUGGUCGAGAAGGGACAUGAGGAUCACCCAUGUUUUUC | 38.7 nM | 215 nM | – | – |
| UAUAUUUAUGUAGGAUAUGGUAUACAAAGUAUACCAGAAGGACAUGAGGAUCACCCAUGUAUGAAAUUCCAUAAUUGCCGUGUA | 16.1 nM | 16.4 nM | – | – |
| UAUCCACAUGAGGAUCACCCAUGUGAGGAUAUGUCCAUAUUCGGCAAAUCGGAUAUGGACAGAAGGCACACCGG | 36.9 nM | 103 nM | – | – |
| UAUGGUUAAGUCAGGAUAUGCUCGUAGAGGUCUAUGCAGAAGGGACAUGAGGAUCACCCAUGUAAGGUCGUGUU | 39.9 nM | 66.3 nM | – | – |

| Sequence | apparent Kd [1] | apparent Kd [2] | apparent Kd [3] | apparent Kd [4] |
| --- | --- | --- | --- | --- |
| UAUGUACGAGGAUAUACAUAGAUACAGAUACAUGUAGACGUACAUGAGGAUCACCCAUGUAGAAGGCGUAUAUA | 101 nM | 122 nM | – | – |
| UAUGUAUUCGUAGGAUAUCCGUUGAGACCGUGUGGAGAAGGACGAACAUGAGGAUCACCCAUGUGUCAUGGUGUAGACAAUUUU | 65.5 nM | 220 nM | – | – |
| UAUGUGUCAGGAUAUUAGUAGUAAAUGAAUAAAAUUAUUACUGAGAAGGGACAUGAGGAUCACCCAUGUGCCUU | 15.9 nM | 20.3 nM | – | – |
| UAUUAACACGAAGGAUAUGCUUACAUGAGGAUCACCCAUGUAUGUAUAUUGAUCCAGAGUUUUGAGCAGAAGGUCGUGAGUAAA | 32.2 nM | 153 nM | – | – |
| UAUUAAUACGAAGGAUAUGGUUACAUGAGGAUCACCCAUGUAUGUAUUUUGAUCUAAUUAUUUAACCAGAAGGUCGAAUAUAAA | 35.5 nM | 78.5 nM | – | – |
| UAUUAGAUCCGAGGAUAUCCUUUUUUCUUACAUGAGGAUCACCCAUGUAAAGGGAUUGAGUUGUAGGAGAAGGCGGAUUUAGUU | – | – | 33.4 nM | 15.1 nM |
| UAUUAUAUAGAGAAGGACAUGAGGAUCACCCAUGUCGCCGGGCCCGGGAAACCGGGCCCGGCCAUGUAGGAUAUCUAUAUGGUA | 4.96 nM | 5.86 nM | – | – |
| UAUUAUGUUCGAGGAUAUCCGCGAUGCCGACCAGGAGAAGGCGAACAUGAGGAUCACCCAUGUUAUAGAUGACCGGUUACCAAA | 23.8 nM | 41.2 nM | – | – |
| UAUUCUUACGAAGGAUAUGGUUACAUGAGGAUCACCCAUGUAUGUAUAUUGAUCUAGUUUUUUAACCAGAAGGUCGUGAGUAUA | 40.4 nM | 54.2 nM | – | – |
| UAUUGAUAAUAUUUUAACAUGAGGAUCACCCAUGUCGCUCGACAGGAUAUAUUUUAUUUGUUUAAGUAGAAGGGUCGCAGAUUU | – | – | 117 nM | 103 nM |
| UAUUUUAACUAAGGAUAUCUAUAUUAUUUUGAAACAUGAGGAUCACCCAUGUUCAUGGGAUUAUAGGAGAAGGUAGAUGAAUAA | – | – | 14.6 nM | 9.54 nM |
| UCAAAGAGAUCGAAUGGGAGGCGUAAGGAUAUGCACAUGAGGAUCACCCAUGUCUACGAAAGUAGGCAGAAGGUACGCGGGAUU | – | – | 315 nM | 34.2 nM |
| UCACGGGAUUGAGGAUAUAUAUGAAUUUUUUUUAUAGAAGGCAAAAUGUUAGAUUAUUCACUAUACAUGAGGAUCACCCAUGUU | 26.9 nM | 24.2 nM | – | – |
| UCAGAAGUCACAGGAUAUCCGGCGUAGCACACAGGAGAAGGGUGAUCACGAGCACAUGAGGAUCACCCAUGUGACAUUUGUGGG | – | – | 53.6 nM | 27.5 nM |
| UCAGGAGUCACAGGAUAUCCGGCAUAGCAUACAGGAGAAGGGUGAUCACGAGCACAUGAGGAUCACCCAUGUGACAUUUGUGGA | – | – | 96.3 nM | 83.3 nM |
| UCAGGCUUCGAGAAGGACAUGAGGAUCACCCAUGUUAAUAUGUAGCAGCCGUGAGGCUGCAUCAUGUAGGAUAUCGGAGUCUGC | 7.02 nM | 18.7 nM | – | – |
| UCAUACGGUGAGGAUAUCUCCGUUAAAGUAUGUAGAGAAGGCGCUACAUGAGGAUCACCCAUGUUUGUGGGCAG | 392 nM | 278 nM | – | – |
| UCAUGAAGGGCAGGAUAUGGACAUGAGGAUCACCCAUGUACAUGGGAUUAUAUACUAAAUUAAUACUAGAAGGGUUACAUAAAU | 47.9 nM | 23.1 nM | – | – |
| UCAUGAUAUGUAGGAUAUCACUUUAAUUGAUUAAUAUAUGAAUAUAGAAUUUGAGAAGGACAUUUACAUGAGGAUCACCCAUGU | 12.9 nM | 9.67 nM | – | – |
| UCAUUUCAGUAAGGAUAUUUAUUCAUGACGAUACAUGAGGAUCACCCAUGUAAAGAAGGUACUAAUACAAAUAAUGCAUUGUUC | 11.9 nM | 10.1 nM | – | – |
| UCAUUUUCCACAGGAUAUAUUCAUAUACAGUUGUUUGGCUCUUACAUGUUAGUAGAAGGGUGCAACAUGAGGAUCACCCAUGUA | – | – | 362 nM | 186 nM |
| UCCCAACAUGAGGAUCACCCAUGUAAGGAUAUCUUACUCAUGGACGUCCAUGAGGACCGGAGAAGGUACGUGUA | 19.4 nM | 19.8 nM | – | – |
| UCCCAGUAAGGAUAUCAGGCAAGUCUCCGGGAGCUUAGUCGUGAGAAGGUACAUGAGGAUCACCCAUGUGAUUG | 58 nM | 211 nM | – | – |
| UCCCUAAGGCGGGCCGACCAUACAUGAGGAUCACCCAUGUCGAGAAGGUGCUCACGGGUGGGUGGCAAGGAUAUCGGGUCGGAU | – | – | 78.8 nM | 40.5 nM |
| UCCUCCGCAGGAUAUACAUGGGCGCCCGUCUUCAACCAUUAACAUGAGGAUCACCCAUGUAGAAGGGCGUCUCU | 16.1 nM | 15.5 nM | – | – |
| UCCUGACAUGAGGAUCACCCAUGUAAUUCCUGCCGAGGAUAUGGGCAACAAAGCGGUUGGCCAGAAGGCGGACAGC | – | – | 252 nM | 150 nM |
| UCCUGGCGAGGAUAUACAAUGUUUUUCGCGUGUUGUUGGGAACAUGAGGAUCACCCAUGUAGAAGGUGCUACUG | 409 nM | 286 nM | – | – |
